For test [1], the system named is HL-60. Put plainly: Antiproliferative activity against human HL60 cells by MTS assay. The test is classed as functional, cell-based. A digest of the protocol: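 HL-60 human myeloid leukemia cells grown in RPMI 1640 with 10% FBS, 37 °C, 5% CO2. Seeded 10,000 cells/100 µL; compounds (DMSO stocks serially diluted in PBS, final DMSO 0.5%) added 24 h after plating. Viable cells read by MTS after 3 days. IC50 from nonlinear fit of absorbance vs concentration to a Hill-slope equation.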
For orientation: Formazan colour is commonly taken as a measure of viable cells.

A short description of test [2]: Nitric oxide release at 100 to 150 nM in pH7.4 in presence of GSH. The test is classed as functional. Summed up: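 Performed in 0.1 M pH 7.4 phosphate buffer with 1 mM GSH, sparged with inert gas until detector baseline was steady. Prodrug stock injected to final 100–150 nM. NO release followed at 37 °C. Area under the release curve integrated to give mol NO released per mol compound.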

The IC50 is the midpoint of a concentration-inhibition curve.

`CN(C)/[N+]([O-])=N/Oc1cc(Nc2ccc(CO)cc2)c([N+](=O)[O-])cc1[N+](=O)[O-]`: it took 6.8 µM to reach half-maximal inhibition in test [1] (IC50). For the same molecule, the Activity in test [2] stood at 100%.
On the same counts, the results for `CC(=O)Oc1ccccc1C(=O)Oc1cc(O/N=[N+](\[O-])N(C)C)c([N+](=O)[O-])cc1[N+](=O)[O-]` are over 25 µM and 7%.
On the same counts, the results for `CN(C)/[N+]([O-])=N/Oc1cc(OC(=O)c2ccccc2)c([N+](=O)[O-])cc1[N+](=O)[O-]` are over 25 µM and 15%.
`CN(C(=O)c1ccccc1)c1cc(O/N=[N+](\[O-])N(C)C)c([N+](=O)[O-])cc1[N+](=O)[O-]` came in with a concentration for half-maximal inhibition (IC50) in test [1] of 1.6 µM. Moreover, the Activity in test [2] was determined as 99%.
`CC(C)Cc1ccc(C(C)C(=O)Oc2cc(O/N=[N+](\[O-])N(C)C)c([N+](=O)[O-])cc2[N+](=O)[O-])cc1` (stereo not given) showed an IC50 in test [1] of over 25 µM. In addition, in test [2], the Activity amounted to 0%.
Turning to `COc1ccc2cc(C(C)C(=O)Oc3cc(O/N=[N+](\[O-])N(C)C)c([N+](=O)[O-])cc3[N+](=O)[O-])ccc2c1` (stereo not given), the concentration for half-maximal inhibition (IC50) in test [1] is over 25 µM. Also, in test [2], the Activity is 5%.
The matching figures for `CCN(C(=O)c1ccccc1)c1cc(O/N=[N+](\[O-])N(C)C)c([N+](=O)[O-])cc1[N+](=O)[O-]`: 1.4 µM and 100%.
For the molecule `CC(=O)Nc1ccc(C(=O)Oc2cc(O/N=[N+](\[O-])N(C)C)c([N+](=O)[O-])cc2[N+](=O)[O-])cc1`, in test [1], the half-maximal inhibitory concentration (IC50) worked out at 22 µM. Further, the Activity in test [2] came to 20%.
The matching figures for `CN(C)/[N+]([O-])=N/Oc1cc(OC(=O)c2ccc(N)cc2)c([N+](=O)[O-])cc1[N+](=O)[O-]`: 13 µM and 63%.
As to `CN(C)c1ccc(C(=O)Oc2cc(O/N=[N+](\[O-])N(C)C)c([N+](=O)[O-])cc2[N+](=O)[O-])cc1`, the half-inhibitory concentration (IC50) in test [1] is over 25 µM. Further, the Activity in test [2] is 30%.
On the same counts, the results for `CC(=O)Nc1ccc(S(=O)(=O)Oc2cc(O/N=[N+](\[O-])N(C)C)c([N+](=O)[O-])cc2[N+](=O)[O-])cc1` are 3.9 µM and 96%.
In test [1], `CNc1ccc(C(=O)Oc2cc(O/N=[N+](\[O-])N(C)C)c([N+](=O)[O-])cc2[N+](=O)[O-])cc1` came in with an IC50 of 3.9 µM. For the same molecule, the Activity in test [2] came out at 73%.
The matching figures for `CN(C)/[N+]([O-])=N\Oc1cc(O)c([N+](=O)[O-])cc1[N+](=O)[O-]`: over 25 µM and 0%.
The matching figures for `CN(C)/[N+]([O-])=N/Oc1cc(OC(=O)c2cccnc2)c([N+](=O)[O-])cc1[N+](=O)[O-]`: over 25 µM and 4%.
With `CC(=O)Nc1ccc(Oc2cc(O/N=[N+](\[O-])N(C)C)c([N+](=O)[O-])cc2[N+](=O)[O-])cc1`, the 50% inhibitory concentration (IC50) in test [1] was found to be 2.3 µM. Also, the Activity in test [2] amounted to 93%.

The values are drawn from ChEMBL document CHEMBL1144008, “Synthesis, nitric oxide release, and anti-leukemic activity of glutathione-activated nitric oxide prodrugs: Structural analogues of PABA/NO, an anti-cancer lead compound” (Bioorg Med Chem, 2008).
